Our source for the inhibition and IC50 values is ChEMBL document CHEMBL4002555, “Bioactive Pentacyclic Triterpenoids from the Leaves of Cleistocalyx operculatus” (J Nat Prod, 2016).

For series [1], the system named is RAW264.7. Briefly: Anti-inflammatory activity in mouse RAW264.7 cells assessed as inhibition of LPS-induced IL-6 production at 0.4 uM pretreated for 1 hr followed by LPS stimulation measured after 24 hrs by ELISA relative to control. The class given is functional. A digest of the protocol:
(§1)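 LPS-stimulated RAW 264.7 macrophages, with IL-6 and TNF-α production read separately. Test concentrations were 0.4, 2, 10 and 50 μM, and dexamethasone was the reference drug. Results are given as percent inhibition of cytokine production.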
For orientation: In an ELISA, binding on a coated surface is turned into a signal by an enzyme label.

The nature of series [2]: Cytotoxicity against mouse RAW264.7 cells assessed as growth inhibition at 2 uM after 72 hrs by MTT assay relative to control. The class given is cell-based. The settings on record: read-out: GI. (In general: Tetrazolium assays rely on reduction of a dye to a coloured formazan, in cell work by metabolically active cells.)
In series [3] the test system is RAW264.7. The series can be described thus: Anti-inflammatory activity in mouse RAW264.7 cells assessed as inhibition of LPS-induced TNF-alpha production at 0.4 uM pretreated for 1 hr followed by LPS stimulation measured after 24 hrs by ELISA relative to control. The series is classed as functional. A digest of the protocol: as §1
Series [4] relates to HepG2. Briefly: Cytotoxicity against human HepG2 cells after 72 hrs by MTT assay. The settings on record: HepG2, 72 h. The series is classed as functional, cell-based. In a few lines:
(§2)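 MTT growth-inhibition assay in human HepG2 hepatocellular, NCI-N87 gastric and MCF-7 breast carcinoma lines, with a doxorubicin positive control. IC50 values are means ± SD from three individual experiments; >10.0 μM was taken as noncytotoxic.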

Series [5] concerns NCI-N87. Briefly: Cytotoxicity against human NCI-N87 cells after 72 hrs by MTT assay. The series is classed as functional, cell-based. The settings on record: NCI-N87, 72 h. In a few lines:
as §2

For series [6], the system named is RAW264.7. The series can be described thus: Anti-inflammatory activity in mouse RAW264.7 cells assessed as inhibition of LPS-induced TNF-alpha production at 2 uM pretreated for 1 hr followed by LPS stimulation measured after 24 hrs by ELISA relative to control. The class given is functional. A digest of the protocol:
as §1

In series [7] the test system is MCF7. Briefly: Cytotoxicity against human MCF7 cells after 72 hrs by MTT assay. The settings on record: MCF7, 72 h. The series is classed as functional, cell-based. A digest of the protocol:
as §2

Series [8] concerns RAW264.7. Briefly: Anti-inflammatory activity in mouse RAW264.7 cells assessed as inhibition of LPS-induced IL-6 production at 2 uM pretreated for 1 hr followed by LPS stimulation measured after 24 hrs by ELISA relative to control. The class given is functional. A digest of the protocol:
as §1

Series [9] relates to RAW264.7. The series can be described thus: Anti-inflammatory activity in mouse RAW264.7 cells assessed as inhibition of LPS-induced IL-6 production at 10 uM pretreated for 1 hr followed by LPS stimulation measured after 24 hrs by ELISA relative to control. The series is classed as functional. In a few lines: as §1
The test system of series [10] is RAW264.7. The series can be described thus: Anti-inflammatory activity in mouse RAW264.7 cells assessed as inhibition of LPS-induced TNF-alpha production at 50 uM pretreated for 1 hr followed by LPS stimulation measured after 24 hrs by ELISA relative to control. The series is classed as functional. A digest of the protocol: as §1
Series [11] can be described thus: Cytotoxicity against mouse RAW264.7 cells assessed as growth inhibition at 50 uM after 72 hrs by MTT assay relative to control. The series is classed as cell-based. The note with it: read-out: GI.
Series [12] deals with RAW264.7. Briefly: Anti-inflammatory activity in mouse RAW264.7 cells assessed as inhibition of LPS-induced TNF-alpha production at 10 uM pretreated for 1 hr followed by LPS stimulation measured after 24 hrs by ELISA relative to control. The class given is functional. In a few lines:
as §1

Series [13] relates to RAW264.7. The series can be described thus: Anti-inflammatory activity in mouse RAW264.7 cells assessed as inhibition of LPS-induced IL-6 production at 50 uM pretreated for 1 hr followed by LPS stimulation measured after 24 hrs by ELISA relative to control. The class given is functional. A digest of the protocol:
as §1

With `COC(=O)[C@]12CC=C(C)[C@@H](C)[C@@H]1[C@H]1CC[C@@H]3[C@@]4(C)CC[C@H](O)C(C)(C)[C@@H]4CC[C@@]3(C)[C@]1(C(=O)O)CC2`, the values for the inhibition at 0.4 µM in series [1] and in [3] were 38.4% and 39.1%, respectively. Besides, the inhibition at 72 h, 2 µM in series [2] was less than 5%. In addition, the figures for the IC50 in [4], in series [5] and in series [7] were 3.2 µM, 6.5 µM and 4.9 µM, respectively. Moreover, the values for the inhibition at 2 µM in [6] and in [8] were 42.9% and 51%, respectively.
Take `CC1(C)CC[C@@]23CC[C@]4(C)[C@@](OC2=O)([C@@H]3C1)[C@H]1O[C@H]1[C@@H]1[C@@]2(C)C[C@@H](O)[C@H](O)[C@@](C)(CO)[C@@H]2CC[C@]14C`: the inhibition at 10 µM in [9] and in series [12] was less than 50% throughout. Besides, the inhibition at 0.4 µM in [1] and in series [3] was less than 50% in each case. In addition, the inhibition at 50 µM in series [10] and in series [13] was less than 50% throughout. In addition, the IC50 in [4], in series [5] and in series [7] was more than 10 µM throughout. In addition, the inhibition at 2 µM in series [6] and in series [8] was less than 50% throughout. In [11], the inhibition at 72 h, 50 µM was less than 5%.
With `C=C1CC[C@]2(C(=O)O)CC[C@]3(C)C(=CC(=O)[C@@H]4[C@@]5(C)C[C@@H](O)[C@H](O)[C@@](C)(CO)[C@@H]5CC[C@]43C)[C@@H]2[C@H]1C`, the inhibition at 10 µM in series [9] and in series [12] was less than 50% in each case. The inhibition at 0.4 µM in series [1] and in [3] was less than 50% each time. Besides, the inhibition at 50 µM in series [10] and in series [13] was less than 50% throughout. Also, the 50% inhibitory concentration (IC50) in series [4], in series [5] and in series [7] was more than 10 µM in each case. The inhibition at 2 µM in [6] and in series [8] was less than 50% throughout. Also, in series [11], the inhibition at 72 h, 50 µM was less than 5%.

By IC50 is commonly meant the point on the concentration scale where inhibition reaches its midpoint. Lower therefore signals greater potency.
